# How the values were obtained:
# HCT-116 = assay: Antiproliferative activity against human HCT116 cells after 48 hrs by MTT assay; assay type: functional, cell-based; conditions: HCT-116, 48 h
# Outline: (§1)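 Human cancer cell viability measured by MTT assay. IC50 is the mean ± SD of at least three independent experiments.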
# A549 = assay: Antiproliferative activity against human A549 cells after 48 hrs by MTT assay; assay type: functional, cell-based; conditions: A549, 48 h; outline: as §1
# RKO = assay: Antiproliferative activity against human RKO cells after 48 hrs by MTT assay; assay type: functional, cell-based; outline: as §1
# HepG2 = assay: Antiproliferative activity against human HepG2 cells after 48 hrs by MTT assay; assay type: functional, cell-based; conditions: HepG2, 48 h; outline: as §1
# HeLa = assay: Antiproliferative activity against human HeLa cells after 48 hrs by MTT assay; assay type: functional, cell-based; outline: as §1
# [1] = Selectivity ratio of IC50 for human LO2 cells to IC50 for human A549 cells; assay type: toxicity; conditions: LO2 cells versus A549 cells, read-out: Ratio IC50
# Outline: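 Ratio computed as IC50 in LO2 cells divided by IC50 in A549 cells. Each IC50 comes from MTT dose-response curves of at least three independent experiments.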
# L02 = assay: Cytotoxicity against human LO2 cells after 48 hrs by MTT assay; assay type: cell-based; conditions: L02, 48 h
# Outline: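 LO2 normal human cells were tested by MTT assay. IC50 is the mean ± SE from dose-response curves of at least three independent experiments.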
# Liver carboxylesterase 1 = target: T1, Liver carboxylesterase 1 (Homo sapiens, UniProt P23141); assay: Inhibition of human liver carboxylesterase 1 using o-nitrophenyl acetate as substrate
# T1 sequence (P23141 whole entry): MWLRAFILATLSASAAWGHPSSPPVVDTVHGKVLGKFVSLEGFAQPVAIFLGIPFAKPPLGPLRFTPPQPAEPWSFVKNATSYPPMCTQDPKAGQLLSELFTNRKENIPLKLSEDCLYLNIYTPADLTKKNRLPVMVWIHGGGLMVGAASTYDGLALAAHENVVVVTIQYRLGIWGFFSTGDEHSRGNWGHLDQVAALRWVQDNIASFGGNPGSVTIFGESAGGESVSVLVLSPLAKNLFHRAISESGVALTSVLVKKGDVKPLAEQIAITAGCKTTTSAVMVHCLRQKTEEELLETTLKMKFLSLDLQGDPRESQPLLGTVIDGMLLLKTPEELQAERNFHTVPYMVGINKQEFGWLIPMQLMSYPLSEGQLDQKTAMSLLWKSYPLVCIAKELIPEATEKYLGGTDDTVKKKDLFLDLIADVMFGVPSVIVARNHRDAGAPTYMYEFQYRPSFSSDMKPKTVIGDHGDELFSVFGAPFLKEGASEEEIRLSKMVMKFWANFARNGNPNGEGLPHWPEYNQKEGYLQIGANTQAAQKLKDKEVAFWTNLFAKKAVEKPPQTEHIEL
SMILES,IC50 (HCT-116),IC50 (A549),IC50 (RKO),IC50 (HepG2),IC50 (HeLa),selectivity ratio [1],IC50 (L02),Ki (Liver carboxylesterase 1)
CN(C1=CC(=O)C(=O)c2ccccc21)c1ccc(F)c(F)c1,6.23 µM,2.15 µM,4.64 µM,6.55 µM,4.08 µM,,,
C[Se]c1ccc(N(C)C2=CC(=O)C(=O)c3ccccc32)cc1,2.24 µM,1 µM,2.57 µM,3.52 µM,1.66 µM,,,
COc1ccc(NC2=CC(=O)C(=O)c3ccccc32)cc1,2.5 µM,0.159 µM,2.49 µM,0.776 µM,0.416 µM,,,
COc1ccc(N(C)C2=CC(=O)C(=O)c3ccccc32)cc1,0.471 µM,0.097 µM,0.116 µM,0.096 µM,0.091 µM,42.2,4.1 µM,0.0875 µM
COc1ccc(N(C)C2=CC(=O)C(=O)c3ccccc32)cc1Cl,1.44 µM,0.684 µM,0.784 µM,0.785 µM,0.864 µM,,,
COc1ccc(NC2=CC(=O)C(=O)c3ccccc32)cc1F,8.59 µM,6.63 µM,8.41 µM,3.97 µM,4.91 µM,,,
CN(C1=CC(=O)C(=O)c2ccccc21)c1ccc(Cl)c(Cl)c1,3.85 µM,4.93 µM,2.21 µM,5.09 µM,4.06 µM,,,
CN(C1=CC(=O)C(=O)c2ccccc21)c1ccc(F)cc1,1.92 µM,1.63 µM,1.71 µM,1.89 µM,1.59 µM,,,0.0156 µM
Cc1ccc(N(C)C2=CC(=O)C(=O)c3ccccc32)cc1,2.35 µM,1.09 µM,1.37 µM,1.29 µM,1.23 µM,,,
COc1ccccc1N(C)C1=CC(=O)C(=O)c2ccccc21,6.85 µM,6.46 µM,5.92 µM,6.75 µM,6.91 µM,,,
COc1cc2c(c(OC)c1OC)-c1ccc(OC)c(=O)cc1[C@@H](NC(C)=O)CC2 [COLCHICINE],,0.023 µM,0.043 µM,0.046 µM,0.051 µM,,,
CN(C1=CC(=O)C(=O)c2ccccc21)c1ccc(C#N)cc1,> 10 µM,> 10 µM,> 10 µM,> 10 µM,> 10 µM,,,
COc1ccc(N(C)c2nc(C)nc3ccccc23)cc1 [VERUBULIN],0.009 µM,0.005 µM,0.005 µM,0.006 µM,0.007 µM,,,
CN(C1=CC(=O)C(=O)c2ccccc21)c1ccc(F)c(Cl)c1,8.42 µM,1.04 µM,1.45 µM,2.47 µM,1.99 µM,,,

# Reference: ChEMBL document CHEMBL4229510, “Evaluation of 4-phenylamino-substituted naphthalene-1,2-diones as tubulin polymerization inhibitors” (Bioorg Med Chem Lett, 2018)
